A selection: hits, their analogues and other compounds. The true share with any hit is near 6.4%.
Jurkat tox 60K = cytotoxic compounds reducing Jurkat cell viability | Jurkat E6.1 viability, ATP luminescence, 48 h | inhibition, % at 4 µM | 56,000 tested, 1.2% active | AID 463;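 active means inhibition above the mean inhibition of all tested compounds plus 3 SD, cut at about 28% in these data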
H69AR growth 86K = growth inhibitors of human H69AR lung tumor cells; 85,000 tested, 6% active; H69AR lung tumor viability, ATP luminescence, 72 h; stronger effect = lower value; viability, % at 10 µM;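 active means viability at or below 40%; inactive means viability above 40%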;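 further: multidrug resistant small cell line overexpressing MRP-1 efflux transporter; 100% = mean luminescence of untreated control wells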
HUVEC prolif 384 = human endothelial cell proliferation inhibition. HUVEC proliferation, CellTiter-Glo luminescence, 72 h; stronger effect = lower value. viability, % at 10 µM (by protocol). 86,000 tested, 1.1% active;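 active means viability at or below 30%; inactive means viability above 30%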;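 further: 100% = median luminescence of DMSO-only cell control wells on each plate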
Ecoli WT expand = growth inhibitors of E. coli BW25113 wild type. growth inhibition, % at 100 µM. 98,000 tested, 0.15% active. OD600 absorbance;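 active means growth inhibition above about 50% at one test dose, limit read from the data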;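 further: growth measured after 20 h incubation at 37 °C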
Lung fibro prol = blocks proliferation of human lung fibroblasts; LL 47 human lung fibroblast viability, ATP luminescence; stronger effect = lower value; viability, % at 10 µM; 85,000 tested, 1.1% active; AID 719;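 active means viability at or below 50% in the single dose screen; inactive means viability above 50%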;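 further: compound exposure lasted 72 h before the ATP readout; 100% = median luminescence of untreated cell-only wells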
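Signal: luminescent ATP detection, CellTiter-Glo; assay system: LL 47 human lung fibroblasts; input: 1,150 cells/well; incubation: overnight cell rest, 72 h compound treatment at 37 °C; measure: % viability versus median cells-only luminescence; medium: IMEM growth medium with 15% fetal bovine serum; dosing: compound addition at 0.1% DMSO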
Ecoli tolC = E. coli tolC mutant growth inhibition; E. coli BW25113 tolC mutant growth, OD615; 65,000 tested, 2.2% active; growth inhibition, % at 10 µM (by protocol);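 active means growth inhibition at or above a cutoff equal to the mean over every tested compound plus 3 SD, cut at about 60% in these data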;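 further: growth measured after 20 h incubation at 37 °C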
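test system = E. coli BW25113 ΔtolC::kan bacteria | medium = LB with kanamycin 50 µg/mL | signal = OD at 615 nm | schedule = 37 °C, 20 h exposure | evaluation = % inhibition of E. coli growth | compound dosing = one dose of 10 µM final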
An asterisk follows results filed as active; · = not tested or not shown.

SMILES	Jurkat tox 60K	H69AR growth 86K	HUVEC prolif 384	Ecoli WT expand	Lung fibro prol	Ecoli tolC
COc1cccc(-c2nnc(NC(=O)C(C)C)o2)c1	·	81	97	9	99	·
COc1ccc(C(=O)Nc2nnc(-c3ccccc3)o2)cc1OC	2	33*	86	-6	93	36
CC(C)N1CCc2c(sc(NC(=O)c3ccc(S(=O)(=O)N4CCOCC4)cc3)c2C#N)C1	7	98	69	-1	85	1
CCn1cc(C(=O)NCCCN(C)C)c(=O)c2cc(F)c(N3CCN(C)CC3)cc21	·	·	·	100*	·	23
Cc1ccc(-c2csc(N(CC3CCCO3)C(=O)c3ccco3)n2)cc1 (stereo not drawn)	4	53	105	·	93	67*
CCOC(=O)c1ccc(N2C(=O)C=CC2=O)cc1	·	1.9*	12*	0	4.3*	·
c1ccc(Nc2nc(N3CCCCC3)nc(N3CCNCC3)n2)cc1	-4	·	·	32	·	-3
O=c1c(-c2nc3ccccc3s2)cccn1Cc1ccc(Cl)c(Cl)c1	·	·	·	-15	·	·
CN(C)CCOc1nc(-c2ccccc2)nc2c1oc1ccccc12	8	2.3*	4.4*	-10	30*	6
CCN(CC)S(=O)(=O)c1cccc(C(=O)Nc2cc(C)cc(C)c2)c1	·	32*	82	-17	100	·
COc1ccc(-n2c(SCC(=O)Nc3ccc4c(c3)OCO4)nc3ccccc3c2=O)cc1	-4	95	85	-14	99	17
O=C(CSc1nnc2ccccn12)c1ccc2c(c1)OCCO2	-8	90	96	8	100	-7
CCSc1nn2c(=O)c3ccccc3nc2s1	·	·	·	-1	·	·
COc1ccc2cc(C(=O)NCc3ccco3)c(=O)oc2c1	0	99	117	7	107	-7
Cc1cc2nc(-c3ccc(SCC(=O)N4CCN(C(=O)c5ccco5)CC4)nc3)[nH]c2cc1C	·	12*	30	-7	72	22
COc1ccc(OC)c(NS(=O)(=O)c2ccc(N3CCCC3=O)cc2)c1	·	·	·	6	·	6
COc1cccc(C(=O)Nc2nnc(-c3cccs3)s2)c1	·	·	·	-26	·	·
CCCCCCc1cc2cc(-c3nnc(-c4cc(OC)c(OC)c(OC)c4)o3)c(=O)oc2cc1O	·	2.3*	76	·	62	·
Cc1ccc(CN2CCSc3ccc(C(=O)N4CCN(c5ncccn5)CC4)cc32)cc1	-3	92	80	-12	93	68*
CCN(CCCNC(=O)CN(C)S(=O)(=O)c1ccc2c(c1)CCC(=O)N2)c1cccc(C)c1	-1	82	91	-3	96	-5
CCOC(=O)c1cc2sc(C)cc2n1CC(=O)NCCc1ccccc1	·	27*	82	-4	101	-7
O=C(OCC(=O)N1CCN(c2ccccc2)CC1)C1=COCCO1	-10	34*	91	-4	93	-5
COc1cc(C(=O)Nc2ccc(-c3nc4cc(C)ccc4o3)c(O)c2)cc(OC)c1OC	5	24*	80	-18	85	33
CCO/C(C)=N/n1c2nc3ccccc3nc2c2c(=O)n(Cc3ccccc3Cl)c(C)nc21	·	73	85	-19	108	15
CCn1c(=O)cc(SCC(=O)NCc2ccco2)c2ccccc21	20	39*	60	-3	89	1
SMILES	Jurkat tox 60K	H69AR growth 86K	HUVEC prolif 384	Ecoli WT expand	Lung fibro prol	Ecoli tolC
Cc1ccc(N(CC(O)Cn2c3ccccc3c3ccccc32)S(C)(=O)=O)c(C)c1 (stereo not drawn)	·	17*	61	-1	90	·
Cc1c(C2Nc3ccccc3NC3=C2C(=O)CC(C)(C)C3)cnn1C (stereo not drawn)	·	101	96	·	99	5
CCOC(=O)c1cc2c(ccn2C)n1CC(=O)N1CCN(c2ccccc2OC)CC1	8	96	85	8	89	7
Cc1nc2ccc(S(=O)(=O)Nc3ccccc3C)cc2s1	30*	33*	67	-4	91	26
Cc1nc(NC(=O)c2ccccc2)sc1-c1csc(N)n1	26	30*	55	-3	84	0
c1ccc(-c2nc(CSc3nnc(-c4cccs4)o3)cs2)cc1	-6	76	96	-28	96	63*
CCCCCCCCCCNC(=O)CCn1[nH]c(=O)c2ccccc2c1=O	·	95	87	·	89	·
COC(=O)c1cn(NC(=O)c2ccc(OC)c(OC)c2)c(=O)c2ccccc12	·	·	·	-4	·	·

High-throughput results: PubChem BioAssay, several laboratories
